Laboratory results as given in ChEMBL document CHEMBL1122299, “Potential cerebral perfusion agents: synthesis and evaluation of a radioiodinated vinylalkylbarbituric acid analogue” (J Med Chem, 1983).
Active and inactive are the calls of the source. The rule behind the calls is not given here.

How the values were obtained:
Rattus norvegicus = organism: Rattus norvegicus; test: Uptake in the thyroid or any of the other tissues tested in rats; NS- No significant activity; assay type: functional, organism-based; settings: Thyroid gland
Outline: (§1)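 Female Fischer 344 rats (10–12 weeks, 170–200 g, food and water ad libitum) received 7.95 μCi of the 125I-labeled barbiturate (sp act ~155 mCi/mmol) in filtered pH 7.4 phosphate buffer via lateral tail vein under ether anesthesia. Four rats per time point were killed at 2 min to 1 day. Thyroid and other organs were excised, rinsed, blotted, weighed and gamma-counted as % injected dose/g.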

[1] = In vivo deiodination was determined; Resistant; assay type: functional, organism-based; outline: as §1

For `CCOC(=O)C(CC)(CCC/C=C/I)C(=O)O` (configuration not stated), which Activity (Rattus norvegicus) is on record?
Its Activity is “inactive”.

What about the Activity [1] of the same compound?
Its Activity is “Resistant”.
